Test results as given in ChEMBL document CHEMBL1124476, “1-(2-aminoethyl)-6-aryl-4H- [1,2,4]triazolo[4,3-a][1,4]benzodiazepines with diuretic and natriuretic activity” (J Med Chem, 1989).

Assays:
[1] = Diuretic activity at 40 mg/kg (screening dose-94.6 umol/kg) in […] in a one stage experiment; T/C = urine vol of treated rats / urine vol of control rats; assay type: functional
Outline: (§1)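 40 mg/kg given by gavage in 25 mL/kg 0.9% saline with 0.5% (carboxymethyl)cellulose. Four rats per agent, two per metabolism cage; 20 controls; 5 h urine. T/C = treated/control urine volume. Stage-1 T/C of 1.66 or more leads to stage 2; product T/C1·T/C2 of 3.34 or more counts as active.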

[2] = Diuretic activity at 40 mg/kg (screening dose-105.3 umol/kg) in […] in a one stage experiment; T/C = urine vol of treated rats / urine vol of control rats; assay type: functional; outline: as §1
[3] = Diuretic activity at 40 mg/kg (screening dose-82.4 umol/kg) in […] in a one stage experiment; T/C = urine vol of treated rats / urine vol of control rats; assay type: functional; outline: as §1
[4] = Diuretic activity at 40 mg/kg (screening dose-77.5 umol/kg) in […] in a one stage experiment; T/C = urine vol of treated rats / urine vol of control rats; assay type: functional; outline: as §1
[5] = Diuretic activity at 40 mg/kg (screening dose 87.7 umol/kg) in […] in a two stage experiment; T/C1.2 = urine vol of treated rats / urine vol of control rats; assay type: functional; outline: as §1
[6] = organism: Rattus norvegicus; experiment: […]; assay type: ADME, organism-based, Urine; set-up: dose 3 mg/kg, route oral; settings: in vivo, po, 3 mg/kg
Outline: (§2)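 Male Sprague-Dawley rats, about 160 g, fasted 24 h and water withheld 1 1/2 h beforehand; food and water withheld during the test. Dosing by gavage with 25 mL/kg 0.9% saline containing 0.5% (carboxymethyl)cellulose, agent dissolved or suspended. Three cages of two rats each per dose, held in metabolism cages. Urine collected over 5 h. Volume given in mL, Na+ in mequiv. Significance versus control at P < 0.05.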

[7] = Diuretic activity at 40 mg/kg (screening dose-87.7 umol/kg) in […] in a one stage experiment; T/C = urine vol of treated rats / urine vol of control rats; assay type: functional; outline: as §1
[8] = system: Rattus norvegicus; experiment: Mean excretion of sodium in conscious rats at a dose of 10 mg/kg given orally; assay type: ADME, organism-based; set-up: dose 10 mg/kg, route oral; settings: in vivo, po; outline: as §2
[9] = system: Rattus norvegicus; experiment: Mean excretion of potassium in conscious rats at a dose of 10 mg/kg given orally; assay type: ADME, organism-based; set-up: dose 10 mg/kg, route oral; settings: in vivo, po
Outline: (§3)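 Secondary dose-response in male Sprague-Dawley rats (~160 g), fasted and hydrated as in the primary screen. Oral gavage at 0.3-100 mg/kg in 25 mL/kg saline/0.5% CMC, three cages of two rats per dose. Urine collected 5 h; Na, K, Cl, HCO3 measured. Values are mean excretion (mequiv), compared with controls at P < 0.05.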

[10] = system: Rattus norvegicus; experiment: Mean excretion of chloride in conscious rats at a dose of 1.0 mg/kg given orally; assay type: ADME, organism-based; set-up: dose 1 mg/kg, route oral; settings: in vivo, po; outline: as §3
[11] = system: Rattus norvegicus; experiment: Mean excretion of potassium in conscious rats at a dose of 100 mg/kg given orally; assay type: ADME, organism-based; set-up: dose 100 mg/kg, route oral; settings: in vivo, po; outline: as §3
[12] = system: Rattus norvegicus; experiment: Mean excretion of sodium in conscious rats at a dose of 100 mg/kg given orally; assay type: ADME, organism-based; set-up: dose 100 mg/kg, route oral; settings: in vivo, po; outline: as §2
[13] = system: Rattus norvegicus; experiment: Mean excretion of sodium in conscious rats at a dose of 3.0 mg/kg given orally; assay type: ADME, organism-based; set-up: dose 3 mg/kg, route oral; settings: in vivo, po; outline: as §2
[14] = system: Rattus norvegicus; experiment: Mean excretion of chloride in conscious rats at a dose of 100 mg/kg given orally; assay type: ADME, organism-based; set-up: dose 100 mg/kg, route oral; settings: in vivo, po; outline: as §3
[15] = system: Rattus norvegicus; experiment: Mean excretion of Cl- in conscious rats at a dose of 0.3 mg/kg given orally; assay type: ADME, organism-based, Urine; set-up: dose 0.3 mg/kg, route oral; settings: in vivo, po
Outline: (§4)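 Dose-response test in male Sprague-Dawley rats of about 160 g, fasted 24 h, with water withheld 1½ h before and during the test. Each rat got a single gavage of 25 mL/kg 0.9% saline with 0.5% carboxymethylcellulose carrying the agent (0.3–100 mg/kg range). Rats were housed two per metabolism cage, and urine was collected for 5 h. Mean urine volume (mL) was compared with controls (P < 0.05).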

[16] = organism: Rattus norvegicus; experiment: […]; assay type: ADME, organism-based, Urine; set-up: dose 1 mg/kg, route oral; settings: in vivo, po, 1 mg/kg; outline: as §4
[17] = system: Rattus norvegicus; experiment: Mean excretion of sodium in conscious rats at a dose of 30 mg/kg given orally; assay type: ADME, organism-based; set-up: dose 30 mg/kg, route oral; settings: in vivo, po; outline: as §2
[18] = system: Rattus norvegicus; experiment: Mean excretion of chloride in conscious rats at a dose of 30 mg/kg given orally; assay type: ADME, organism-based; set-up: dose 30 mg/kg, route oral; settings: in vivo, po; outline: as §3
[19] = organism: Rattus norvegicus; experiment: […]; assay type: ADME, organism-based, Urine; set-up: dose 10 mg/kg, route oral; settings: in vivo, po, 10 mg/kg; outline: as §2
[20] = system: Rattus norvegicus; experiment: Mean excretion of potassium in conscious rats at a dose of 1.0 mg/kg given orally; assay type: ADME, organism-based; set-up: dose 1 mg/kg, route oral; settings: in vivo, po; outline: as §3
[21] = organism: Rattus norvegicus; experiment: […]; assay type: ADME, organism-based, Urine; set-up: dose 100 mg/kg, route oral; settings: in vivo, po, 100 mg/kg; outline: as §2
[22] = system: Rattus norvegicus; experiment: Mean excretion of potassium in conscious rats at a dose of 0.3 mg/kg given orally; assay type: ADME, organism-based; set-up: dose 0.3 mg/kg, route oral; settings: in vivo, po; outline: as §3
[23] = organism: Rattus norvegicus; experiment: […]; assay type: ADME, organism-based, Urine; set-up: dose 0.3 mg/kg, route oral; settings: in vivo, po, 0.3 mg/kg; outline: as §4
[24] = system: Rattus norvegicus; experiment: Mean excretion of […] in conscious rats at a dose of 1.0 mg/kg given orally; assay type: ADME, organism-based; set-up: dose 1 mg/kg, route oral; settings: in vivo, po; outline: as §2
[25] = organism: Rattus norvegicus; experiment: […]; assay type: ADME, organism-based, Urine; set-up: dose 30 mg/kg, route oral; settings: in vivo, po, 30 mg/kg; outline: as §2
[26] = system: Rattus norvegicus; experiment: Mean excretion of chloride in conscious rats at a dose of 3.0 mg/kg given orally; assay type: ADME, organism-based; set-up: dose 3 mg/kg, route oral; settings: in vivo, po; outline: as §3
[27] = system: Rattus norvegicus; experiment: Mean excretion of chloride in conscious rats at a dose of 10 mg/kg given orally; assay type: ADME, organism-based; set-up: dose 10 mg/kg, route oral; settings: in vivo, po; outline: as §3
[28] = system: Rattus norvegicus; experiment: Mean excretion of sodium in conscious rats at a dose of 0.3 mg/kg given orally; assay type: ADME, organism-based; set-up: dose 0.3 mg/kg, route oral; settings: in vivo, po; outline: as §2
[29] = system: Rattus norvegicus; experiment: Mean excretion of potassium in conscious rats at a dose of 3.0 mg/kg given orally; assay type: ADME, organism-based; set-up: dose 3 mg/kg, route oral; settings: in vivo, po; outline: as §3
[30] = system: Rattus norvegicus; experiment: Mean excretion of potassium in conscious rats at a dose of 30 mg/kg given orally; assay type: ADME, organism-based; set-up: dose 30 mg/kg, route oral; settings: in vivo, po; outline: as §3
[31] = Diuretic activity at 40 mg/kg (screening dose-61.3 umol/kg) in […] in a one stage experiment; T/C = urine vol of treated rats / urine vol of control rats; assay type: functional; outline: as §1

## CN(C)CC(CN(C)C)c1nnc2n1-c1ccc(Cl)cc1C(c1ccccc1)=NC2
[1]
  T/C 1: 1.22

## CC(CN(C)C)c1nnc2n1-c1ccc(Cl)cc1C(c1ccccc1)=NC2 (stereo unspecified)
[2]
  T/C 1: 1.25

## CN(C)CC(c1ccccc1)c1nnc2n1-c1ccc(S(C)(=O)=O)cc1C(c1ccccc1)=NC2 (stereo unspecified)
[3]
  T/C 1: 0.7

## Clc1ccc2c(c1)C(c1ccccc1)=NCc1nnc(C(CN3CCOCC3)c3ccccc3)n1-2 (stereo unspecified)
[4]
  T/C 1: 1.46

## CC1N=C(c2ccccc2)c2cc(Cl)ccc2-n2c1nnc2C(CN(C)C)c1ccccc1 (stereo unspecified)
[5]
  T/C 1.2: 7.05
[6]
  Mean urine volume: 4.96 mL
[7]
  T/C 1: 3.05
[8]
  Mean excretion of Na+: 1.33 m equiv
[9]
  Mean excretion of K+: 0.22 m equiv
[10]
  Mean excretion of Cl-: 0.86 m equiv
[11]
  Mean excretion of K+: 0.21 m equiv
[12]
  Mean excretion of Na+: 2.04 m equiv
[13]
  Mean excretion of Na+: 0.86 m equiv
[14]
  Mean excretion of Cl-: 1.9 m equiv
[15]
  Mean excretion of Cl-: 0.82 m equiv
[16]
  Mean urine volume: 4.39 mL
[17]
  Mean excretion of Na+: 1.65 m equiv
[18]
  Mean excretion of Cl-: 1.64 m equiv
[19]
  Mean urine volume: 7.53 mL
[20]
  Mean excretion of K+: 0.19 m equiv
[21]
  Mean urine volume: 10.66 mL
[22]
  Mean excretion of K+: 0.24 m equiv
[23]
  Mean urine volume: 3.97 mL
[24]
  Mean excretion of Na+: 0.82 m equiv
[25]
  Mean urine volume: 9.56 mL
[26]
  Mean excretion of Cl-: 0.91 m equiv
[27]
  Mean excretion of Cl-: 1.33 m equiv
[28]
  Mean excretion of Na+: 0.74 m equiv
[29]
  Mean excretion of K+: 0.24 m equiv
[30]
  Mean excretion of K+: 0.24 m equiv

## CN1CCN(CC(c2ccccc2)c2nnc3n2-c2ccc(Cl)cc2C(c2ccccc2)=NC3)CC1.I (stereo unspecified)
[31]
  T/C 1: 1.02
